# Columns and labels:
# Mus musculus [1] = species on record: Mus musculus; assay: Dissociation constant of SR-141716A determined in the presence using mouse vas deferens.; format: functional
# How it was run: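 Mouse isolated vas deferens, electrically evoked contractions; agonist concentration–response curves run with SR-141716A at 31.62 nM or with Tween 80 vehicle. Kd from (x−1)=B/Kd, where x is the dose ratio. Dose ratios and 95% confidence limits by symmetrical (2+2) dose parallel line assay, using agonist concentration pairs on the steepest part of each curve.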
# Mus musculus [2] = species on record: Mus musculus; assay: Inhibition of electrically-evoked contractions of mouse vas deferens; format: functional
# How it was run: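 Mouse isolated vas deferens; response is drug-induced inhibition of electrically evoked contractions. Drugs mixed with 2 parts Tween 80 by weight and dispersed in 0.9% saline. EC50 with 95% confidence limits from nonlinear regression of log concentration–response curves.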
# Mus musculus [3] = assay: Rectal temperature in the mouse model, following intravenous administration of the compound, in the tail vein.at the dose (100 mg/kg); format: functional
# How it was run: (§1)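 Mice dosed by tail-vein iv injection in 1:1:18 emulphor:ethanol:saline, 0.1 mL/10 g body weight. Tetrad scored for spontaneous activity, tail-flick antinociception, rectal temperature and ring immobility. Values reported as ED50 ± SE from ALLFIT analysis, or as percent effect (temperature change for RT) at the stated dose (mg/kg).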
# Cannabinoid receptor 1 = Cannabinoid receptor 1 (Rattus norvegicus, UniProt P20272); assay: Binding affinity for cannabinoid receptor 1.
# Sequence of Cannabinoid receptor 1 (P20272 whole entry): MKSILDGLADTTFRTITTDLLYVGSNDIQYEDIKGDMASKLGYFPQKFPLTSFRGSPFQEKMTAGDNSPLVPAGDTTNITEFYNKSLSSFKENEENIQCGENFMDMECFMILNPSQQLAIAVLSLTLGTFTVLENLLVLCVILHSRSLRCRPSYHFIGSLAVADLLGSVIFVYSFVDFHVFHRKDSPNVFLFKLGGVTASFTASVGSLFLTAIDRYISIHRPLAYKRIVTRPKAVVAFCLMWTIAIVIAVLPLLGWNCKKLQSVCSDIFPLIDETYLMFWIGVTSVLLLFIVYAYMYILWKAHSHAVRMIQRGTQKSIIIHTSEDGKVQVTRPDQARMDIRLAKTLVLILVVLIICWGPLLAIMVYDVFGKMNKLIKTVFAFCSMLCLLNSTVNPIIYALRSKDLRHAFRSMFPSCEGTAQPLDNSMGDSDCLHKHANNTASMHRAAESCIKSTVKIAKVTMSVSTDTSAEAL
# [4] = target: Cannabinoid receptor (Homo sapiens) (UniProt P34972+P21554); assay: Ratio of binding affinities in cannabinoid CB1 receptor against cannabinoid CB2 receptor; format: protein assay
# Sequence of Cannabinoid receptor (Homo sapiens) (P21554 whole entry, looked up): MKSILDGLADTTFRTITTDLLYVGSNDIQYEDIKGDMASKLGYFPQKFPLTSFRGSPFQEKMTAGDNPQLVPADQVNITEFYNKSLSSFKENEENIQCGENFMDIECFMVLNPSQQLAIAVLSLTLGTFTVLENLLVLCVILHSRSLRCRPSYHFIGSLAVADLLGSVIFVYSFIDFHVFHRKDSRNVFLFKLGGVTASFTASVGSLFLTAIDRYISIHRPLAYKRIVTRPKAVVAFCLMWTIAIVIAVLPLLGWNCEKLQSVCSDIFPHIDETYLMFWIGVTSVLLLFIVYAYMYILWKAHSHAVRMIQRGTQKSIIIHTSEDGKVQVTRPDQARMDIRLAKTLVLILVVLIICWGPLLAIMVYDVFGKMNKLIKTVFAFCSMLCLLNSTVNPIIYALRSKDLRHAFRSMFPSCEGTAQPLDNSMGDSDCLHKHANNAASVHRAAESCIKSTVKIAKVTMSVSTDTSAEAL
# Sequence of Cannabinoid receptor (Homo sapiens) (P34972 whole entry, looked up): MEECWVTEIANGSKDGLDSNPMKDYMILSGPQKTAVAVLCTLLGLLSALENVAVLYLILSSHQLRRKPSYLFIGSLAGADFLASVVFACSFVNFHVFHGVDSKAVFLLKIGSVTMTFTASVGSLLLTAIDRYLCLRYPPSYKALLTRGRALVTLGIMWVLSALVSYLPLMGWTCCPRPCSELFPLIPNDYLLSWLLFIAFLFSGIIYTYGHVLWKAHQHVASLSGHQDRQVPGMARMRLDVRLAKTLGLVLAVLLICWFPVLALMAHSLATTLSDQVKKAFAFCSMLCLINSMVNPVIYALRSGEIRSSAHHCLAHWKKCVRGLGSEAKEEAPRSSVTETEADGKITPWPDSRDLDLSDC
# How it was run: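 Ratio of Ki values. CB1 Ki from displacement of 1 nM [3H]CP-55,940 in whole-brain P2 membranes. CB2 Ki from the same radioligand on CHO cells expressing cloned human CB2. Both Ki values from […].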
# Mus musculus [5] = assay: Rectal temperature in the mouse model, following intravenous administration of the compound(60 mg/kg), in the tail vein.; format: functional; how it was run: as §1
# Mus musculus [6] = assay: Rectal temperature in the mouse model, following intravenous administration (30 mg/kg), in the tail vein.; format: functional; how it was run: as §1
structure (smiles),measurement,setting,value
CCCCCc1cc2c(c3c1CCCO3)C1C[C@@H](O)CC[C@H]1C(C)(C)O2 (stereo partly drawn),Kd,Mus musculus [1],1.67 nM
same,EC50,Mus musculus [2],83.5 nM
CCCCCc1cc2c(c3c1CCCO3)C1CC=CC[C@H]1C(C)(C)O2 (stereo partly drawn),Kd,Mus musculus [1],2.97 nM
same,EC50,Mus musculus [2],16.5 nM
same,Temperature,Mus musculus [3],-1.2 °C
same,Ki,Cannabinoid receptor 1,364 nM
same,Ratio,[4],2.8
CCCCCc1cc2c(c3c1CCCO3)C1CC(=O)CC[C@H]1C(C)(C)O2 (stereo partly drawn),Temperature,Mus musculus [5],-2.9 °C
same,Kd,Mus musculus [1],1.72 nM
same,EC50,Mus musculus [2],7.23 nM
same,Ki,Cannabinoid receptor 1,90 nM
same,Ratio,[4],3.9
C=C1CC[C@@H]2C(C1)c1c(cc(CCCCC)c3c1OCCC3)OC2(C)C (stereo partly drawn),Kd,Mus musculus [1],2.49 nM
same,EC50,Mus musculus [2],28.6 nM
same,Temperature,Mus musculus [6],-3.6 °C
same,Ratio,[4],4.4
CCCCCc1cc2c(c3c1CCCO3)C1C[C@H](O)CC[C@H]1C(C)(C)O2 (stereo partly drawn),Kd,Mus musculus [1],1.67 nM
same,EC50,Mus musculus [2],8.35 nM

# Reference: ChEMBL document CHEMBL1130181, “Importance of the C-1 substituent in classical cannabinoids to CB2 receptor selectivity: synthesis and characterization of a series of O,2-propano-delta 8-tetrahydrocannabinol analogs” (J Med Chem, 1997)
